Measurements from ChEMBL document CHEMBL1145015, “Structure-activity relationships of 1,2,4-benzotriazine 1,4-dioxides as hypoxia-selective analogues of tirapazamine” (J Med Chem, 2003).

Legend:
[1] = Intraexperimental ratio of hypoxic TPZ C10 to hypoxic BTO C10 in mouse SCCVII tumor cells.; assay type: functional, SCC-7
Summary of the method: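 Computed within each experiment from the clonogenic SCCVII assay (1 h drug exposure, hypoxia <200 ppm O2 by gas evacuation/flushing, colony counting after 10–14 days). RHT = C10 of TPZ under hypoxia divided by C10 of the analogue under hypoxia.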

[2] = Concentration required to reduce plating efficiency to 10 percent of controls, under hypoxic conditions in mouse SCCVII tumor cells.; assay type: functional, SCC-7
Summary of the method: (§1)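 SCCVII cells plated in glass dishes (2×10^5 to 1×10^6 per dish) 1–2 days ahead. Drug freshly dissolved, given in complete medium for 1 h at 37 °C with shaking. Hypoxia (<200 ppm O2) by repeated evacuation/flushing with 95% N2 + 5% CO2; aerobic controls flushed with 95% air + 5% CO2. Cells washed, trypsinized, replated. Crystal violet stain after 10–14 days, >50-cell colonies scored. C10 is the concentration giving 10% of control plating efficiency.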

[3] = Concentration required to reduce plating efficiency to 10 percent of controls, under aerobic conditions in mouse SCCVII tumor cells.; assay type: functional, SCC-7; summary of the method: as §1
[4] = Intraexperimental difference between the hypoxic and aerobic cytotoxicity; assay type: functional
Summary of the method: (§2)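 Clonogenic SCCVII survival after 1 h drug exposure at 37 °C, either hypoxic (<200 ppm O2, 95% N2/5% CO2) or aerobic (95% air/5% CO2). Colonies of >50 cells counted after 10–14 days. HCR = aerobic C10 / hypoxic C10, with both values from the same experiment.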

SCC-7 [5] = test: Interexperimental ratio of hypoxic TPZ C10 to hypoxic BTO C10 using murine SCCVII cell line; assay type: functional, Mus musculus
SCC-7 [6] = test: Inhibitory concentration against murine SCCVII cell line under hypoxic condition; assay type: functional, cell-based; details: Mus musculus
Summary of the method: (§3)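 SRB proliferation assay in 96-well plates. SCCVII (200 cells) or HT-29 (1000 cells) seeded in αMEM + 10% FCS with glucose (17 mM final) and 100 μM 2'-deoxycytidine, then attached for 3 h. Cells exposed for 4 h at 37 °C to 2-fold serial dilutions in triplicate, either oxic (20% O2, 5% CO2) or in an anaerobic chamber (<0.001% O2). After washing, cells grew for 5 (oxic) or 6 (anoxic) days before SRB staining. IC50 values are the mean of three independent experiments.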

HT-29 [7] = test: Interexperimental ratio of hypoxic TPZ C10 to hypoxic BTO C10 using human adenocarcinoma HT-29 cell line; assay type: functional
HT-29 [8] = test: Inhibitory concentration against human adenocarcinoma HT-29 cell line under hypoxic condition; assay type: functional, cell-based; summary of the method: as §3
[9] = Interexperimental difference between the hypoxic and aerobic cytotoxicity using human adenocarcinoma HT-29 cell line; assay type: functional
SCC-7 [10] = test: Inhibitory concentration against murine SCCVII cell line under aerobic condition; assay type: functional, cell-based; details: Mus musculus; summary of the method: as §3
[11] = Intraexperimental difference between the hypoxic and aerobic cytotoxicity in mouse SCCVII tumor cells; assay type: functional, SCC-7; summary of the method: as §2
HT-29 [12] = test: Inhibitory concentration against human adenocarcinoma HT-29 cell line under aerobic condition; assay type: functional, cell-based; summary of the method: as §3
[13] = Interexperimental difference between the hypoxic and aerobic cytotoxicity using murine SCCVII cell line; assay type: functional, SCC-7
[14] = Partition coefficient (logP); assay type: physicochemical; details: octanol/water
Summary of the method: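 Octanol/water partition at pH 7.4, measured by low-volume shake flask. Drug in both the octanol and buffer phases quantified by HPLC.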

| SMILES | RHT [1] | C10 [2] [µM] | C10 [3] [µM] | HCR [4] | RHT (SCC-7 [5]) | IC50 (SCC-7 [6]) [µM] | RHT (HT-29 [7]) | IC50 (HT-29 [8]) [µM] | HCR [9] | IC50 (SCC-7 [10]) [µM] | HCR [11] | IC50 (HT-29 [12]) [µM] | HCR [13] | logP [14] |
| --- | --- | --- | --- | --- | --- | --- | --- | --- | --- | --- | --- | --- | --- | --- |
| CCCCS(=O)(=O)c1cccc2c1[n+]([O-])nc(N)[n+]2[O-] | 1.2 | 8.31 | 175 | 21.1 | – | – | – | – | – | – | – | – | – | – |
| CCN(CC)c1ccc2c(c1)[n+]([O-])c(N)n[n+]2[O-] | <0.2 | >50.8 | >1269 | – | – | – | – | – | – | – | – | – | – | – |
| Nc1n[n+]([O-])c2ccc(Cl)cc2[n+]1[O-] | 1.6 | 6.47 | 140 | – | 2.4 | 0.98 | 4.1 | 1.3 | 33 | 21.1 | 21.6 | 41.2 | 22.5 | – |
| CN(C)c1ccc2c(c1)[n+]([O-])nc(N)[n+]2[O-] | 0.043 | 237 | 3159 | 13.3 | – | – | – | – | – | – | – | – | – | – |
| COc1ccc2c(c1)[n+]([O-])c(N)n[n+]2[O-] | 0.08 | 127 | – | – | – | – | – | – | – | – | – | – | – | – |
| CN(C)c1cccc2c1[n+]([O-])c(N)n[n+]2[O-] | 0.39 | 25.8 | 30.5 | – | 0.2 | 12.2 | 0.2 | 23.3 | 0.18 | 2.1 | 1.2 | 4.2 | 0.18 | – |
| COc1cccc2c1[n+]([O-])nc(N)[n+]2[O-] | 0.4 | 25.4 | >135 | – | 0.2 | 13.5 | 0.2 | 28.8 | 21.9 | 288 | >5.3 | 624 | 25.7 | – |
| CCN(CC)c1cccc2c1[n+]([O-])c(N)n[n+]2[O-] | 0.15 | 67.7 | 58.7 | 0.87 | – | – | – | – | – | – | – | – | – | – |
| Nc1n[n+]([O-])c2cc(Cl)ccc2[n+]1[O-] | 1.1 | 9.48 | 271 | – | 3.9 | 0.61 | 7.2 | 0.73 | – | 12.2 | 28.6 | 19.8 | 20.4 | 0.46 |
| CN(C)c1ccc2c(c1)[n+]([O-])c(N)n[n+]2[O-] | <0.023 | >440 | 440 | <1 | – | – | – | – | – | – | – | – | – | – |
| Nc1n[n+]([O-])c2cc([N+](=O)[O-])ccc2[n+]1[O-] | 1.9 | 5.37 | 36.3 | – | 3.4 | 0.7 | 6.7 | 0.79 | 14.8 | 2.8 | 6.8 | 14.1 | 4.1 | – |
| COc1ccc2c(c1)[n+]([O-])nc(N)[n+]2[O-] | 0.53 | 19.3 | 1934 | 100 | – | – | – | – | – | – | – | – | – | – |
| Cc1cccc2c1[n+]([O-])nc(N)[n+]2[O-] | 0.41 | 24.7 | 2538 | 102.9 | – | – | – | – | – | – | – | – | – | 0.24 |
| CCN(CC)c1cccc2c1[n+]([O-])nc(N)[n+]2[O-] | 0.089 | 114 | 1904 | 16.7 | – | – | – | – | – | – | – | – | – | 0.82 |
| Cc1ccc2c(c1)[n+]([O-])nc(N)[n+]2[O-] | 0.63 | 16.2 | 2031 | 125 | – | – | – | – | – | – | – | – | – | 0.13 |
| Nc1n[n+]([O-])c2cccc(Cl)c2[n+]1[O-] | 1.4 | 7.46 | 10.2 | 1.4 | – | – | – | – | – | – | – | – | – | 0.07 |

| SMILES | RHT [1] | C10 [2] [µM] | C10 [3] [µM] | HCR [4] | RHT (SCC-7 [5]) | IC50 (SCC-7 [6]) [µM] | RHT (HT-29 [7]) | IC50 (HT-29 [8]) [µM] | HCR [9] | IC50 (SCC-7 [10]) [µM] | HCR [11] | IC50 (HT-29 [12]) [µM] | HCR [13] | logP [14] |
| --- | --- | --- | --- | --- | --- | --- | --- | --- | --- | --- | --- | --- | --- | --- |
| CCCCS(=O)(=O)c1ccc2c(c1)[n+]([O-])c(N)n[n+]2[O-] | 0.63 | 16.2 | <102 | <6.3 | – | – | – | – | – | – | – | – | – | – |
| CS(=O)(=O)c1ccc2c(c1)[n+]([O-])c(N)n[n+]2[O-] | 0.39 | 26.1 | <274 | <10.5 | – | – | – | – | – | – | – | – | – | – |
| Nc1n[n+]([O-])c2c(C(F)(F)F)cccc2[n+]1[O-] | 1.8 | 5.56 | 626 | 112.5 | – | – | – | – | – | – | – | – | – | 0.53 |
| Nc1n[n+]([O-])c2ccc(C(F)(F)F)cc2[n+]1[O-] | 1.2 | 8.23 | 110 | 13.3 | – | – | – | – | – | – | – | – | – | – |
| Nc1n[n+]([O-])c2ccc(F)cc2[n+]1[O-] | 1 | 10.2 | 114 | 11.2 | – | – | – | – | – | – | – | – | – | – |
| Nc1n[n+]([O-])c2cc(F)ccc2[n+]1[O-] | 1.9 | 5.41 | 381 | – | 2.2 | 1.1 | 2.8 | 1.87 | 21.7 | 17.6 | 70.3 | 47.8 | 19.3 | – |
| Cc1ccc2c(c1)[n+]([O-])c(N)n[n+]2[O-] | 0.58 | 17.4 | 2901 | – | 0.4 | 5.6 | 0.4 | – | – | 217 | 166.7 | 469 | 42.6 | 0.21 |
| CS(=O)(=O)c1ccc2c(c1)[n+]([O-])nc(N)[n+]2[O-] | 0.32 | 31.7 | 251 | 7.9 | – | – | – | – | – | – | – | – | – | -1.15 |
| Nc1n[n+]([O-])c2c(Cl)cccc2[n+]1[O-] | 3.9 | 2.58 | 102 | – | 5.2 | 0.45 | 9.6 | 0.55 | – | 8.2 | 39.4 | 7.7 | 15.9 | 0.17 |
| Nc1n[n+]([O-])c2c(F)cccc2[n+]1[O-] | 1 | 10.2 | 132 | – | 1.9 | 1.2 | 2.5 | 2.1 | 4.1 | 23.7 | 13 | 8.7 | 13.9 | – |
| CN(C)c1cccc2c1[n+]([O-])nc(N)[n+]2[O-] | 0.065 | 157 | 2769 | 17.6 | – | – | – | – | – | – | – | – | – | – |
| CCN(CC)c1ccc2c(c1)[n+]([O-])nc(N)[n+]2[O-] | <0.14 | >72.5 | > 725 | – | – | – | – | – | – | – | – | – | – | – |
| CCCCS(=O)(=O)c1ccc2c(c1)[n+]([O-])nc(N)[n+]2[O-] | 1.3 | 7.76 | >89.6 | >11.5 | – | – | – | – | – | – | – | – | – | – |
| Cc1cccc2c1[n+]([O-])c(N)n[n+]2[O-] | 0.27 | 38.1 | < 381 | <10 | – | – | – | – | – | – | – | – | – | – |
| COc1cccc2c1[n+]([O-])c(N)n[n+]2[O-] | 0.18 | 58 | 47.9 | 0.83 | – | – | – | – | – | – | – | – | – | – |
| Nc1n[n+]([O-])c2cccc(F)c2[n+]1[O-] | 1 | 10.2 | <76.1 | <7.5 | – | – | – | – | – | – | – | – | – | – |
